High-throughput results: PubChem BioAssay, several laboratories
Dynein transport: blocks dynein driven cargo transport along microtubules | 3617.4 mouse cells, GR-EGFP nuclear translocation imaging; test concentration mostly 20 µM; stimulated with dexamethasone, 1 µM; active compounds read low | z-score, hits read low | 220,000 compounds, 0.47% hits;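 active means plate z-score of nuclear minus cytoplasmic receptor signal below a set negative limit, without overly bright fluorescence or cell loss, cut at about -3.5 in these data, passing the limit was not always enough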;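 further: z-score of nuclear minus cytoplasmic ring GR-EGFP intensity difference per well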
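Buffer or medium: tet-free medium with charcoal-stripped serum / Also added: dexamethasone agonist, 1.0 µM final, for 30 min / Timing: induction 48 h, compound 1 h, agonist 30 min / Measured by: high-content fluorescence imaging after fixation / Read-out: nuclear-to-cytoplasmic GR-EGFP distribution per well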
UPR XBP1 act: adaptive UPR (XBP1) activation. 330,000 compounds, 0.33% hits. AID 463104. activation, % at 20 µM. CHO-XBP1 luciferase reporter, IRE1-XBP1 UPR activation, luminescence; percent of tunicamycin response, DMSO as zero;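 active means versus positive control, 20 µM dose yields 30% or more activation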
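Material: CHO cell line with stable XBP1 luciferase reporter; schedule: 16-18 h cell attachment at 37 °C, then 6 h compound exposure; signal: glow luminescence from Steady-Glo reagent; medium: serum-containing F12 medium, 10% FBS; benchmarks: tunicamycin 10 µg/mL and vehicle-only wells; read-out: percent activation relative to tunicamycin reference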
UPR CHOP act: activators of apoptotic arm of unfolded protein response (CHOP); CHO-CHOP luciferase reporter, UPR activation, luminescence; percent of tunicamycin response over DMSO baseline; activation, % at 10 µM; 330,000 compounds, 0.34% hits; AID 449763;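 active means at 10 µM dose, activation of 40% or more, normalized to positive control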
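System: CHO CHOP reporter cells. Amount: 500 cells per well. Buffer or medium: F12 medium, 10% FBS. Compound dosing: one dose, 10 µM in 0.5% DMSO. Incubation: 6 h compound exposure at 37 °C after overnight seeding. Technique: Steady-Glo luciferase luminescence. Benchmarks: tunicamycin and DMSO controls.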
Beta2AR agonist: human beta-2 adrenergic receptor agonism by FAP; AID 504454; 340,000 compounds, 0.43% hits; P07550; response, % (no concentration beside the values); Am2.2-beta2AR cells, FAP receptor internalization, flow cytometry;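 active means response above a set limit, near 3 SD of response in nonfluorescent compounds, cut at about 42% in these data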
Target sequence (P07550 whole entry, looked up): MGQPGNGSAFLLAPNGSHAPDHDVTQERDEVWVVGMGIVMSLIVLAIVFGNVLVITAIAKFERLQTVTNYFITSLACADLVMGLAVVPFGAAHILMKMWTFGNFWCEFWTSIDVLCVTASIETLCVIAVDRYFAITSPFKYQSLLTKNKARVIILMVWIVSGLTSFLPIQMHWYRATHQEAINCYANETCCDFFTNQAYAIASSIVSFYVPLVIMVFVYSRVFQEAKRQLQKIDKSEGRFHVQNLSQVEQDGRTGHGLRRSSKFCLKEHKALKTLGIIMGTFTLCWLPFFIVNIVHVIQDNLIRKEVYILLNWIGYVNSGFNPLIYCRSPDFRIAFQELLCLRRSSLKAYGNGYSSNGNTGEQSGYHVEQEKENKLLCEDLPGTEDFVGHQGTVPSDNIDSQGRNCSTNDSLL
MDM2 E3 inh: inhibitors of human Mdm2 E3 ubiquitin ligase | Q00987 | cell-based MDM2 ubiquitination luciferase reporter, 2 h; 0 = plate control, 100 = twice control, blank-subtracted | signal enhancement, % at 5 µM | 210,000 compounds, 0.11% hits | AID 1230;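 active means signal enhancement of 30% or more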;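 further: luminescence tracks abundance of the self-degrading MDM2-luciferase fusion protein; higher signal means inhibition of MDM2 E3 ligase activity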
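Assay system: stable mammalian line carrying autodegrading MDM2–luciferase fusion reporter; Input: 2000 cells in each well; Compound dosing: single-point 5 µM; Schedule: 2 h compound exposure at 37 °C; Signal: SteadyLite luciferase luminescence after 15 min room-temperature reagent incubation; Evaluation: % luminescence enhancement versus blank-corrected plate control mean; Benchmarks: plate controls and plate blanks.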
Mdm2 MdmX PPI: inhibitors of human Mdm2/MdmX interaction. O15151+Q00987. SaOS-2 split-luciferase Mdm2/MdmX complementation, luminescence. inhibition, % at 8 µM. 330,000 compounds, 3% hits. AID 485346;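 active means inhibition of at least 50% at 8 µM in the primary screen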
Mdm2-MdmX conf: confirmation of human Mdm2/MdmX interaction inhibitors | shares compounds with Mdm2 MdmX PPI | Mdm2-MdmX binding, luminescent assay | inhibition, % at 8 µM | 10,000 compounds, 55% hits | AID 489028; in the data active means inhibition above about 40%
Full FLuc ctr: full-length luciferase inhibition in Mdm2/MdmX counter-screen | 6,200 compounds, 77% hits | inhibition, % at 8 µM | SaOS-2 full-length luciferase counterscreen, luminescence | shares compounds with Mdm2 MdmX PPI;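 active means mean inhibition at 8 µM reaching about 37%, which flags the compound as non-specific, limit read from the data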;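 further: p53-null SaOS-2 cells with luciferase driven by a doxycycline-inducible promoter; compound on cells about two nights before reading with doxycycline added after day one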
Large screens that a line does not name were inactive (follow-up assays come after a bar, where shown). This is a sample that favours compounds with a hit; in the whole collection about 3.7% have one here.

CCOC(=O)c1c(NC(=O)N/N=C/c2ccccc2OCC)sc(C(C)=O)c1C	none (no result: UPR XBP1 act, UPR CHOP act, Mdm2 MdmX PPI)
O=C(NCc1csc2ccccc12)Nc1cc(Cl)cc(Cl)c1	Mdm2 MdmX PPI 69 | Mdm2-MdmX conf inactive
Oc1ccc(Nc2nc(-c3ccccc3F)nc3ccccc23)cc1	none (no result: Dynein transport, MDM2 E3 inh)
N#CC1=C(N)N2C(=C(C#N)C1c1cccc(Br)c1)Nc1ccccc12 (stereo unspecified)	Mdm2 MdmX PPI 100.4 | Mdm2-MdmX conf 44.0 | Full FLuc ctr 40.2
Cc1cc(Br)cc2c(C(=O)NCC3CCCO3)cc(-c3cccs3)nc12 (stereo unspecified)	Mdm2 MdmX PPI 56 (no result: Dynein transport, MDM2 E3 inh) | Mdm2-MdmX conf inactive
O=C(Nc1ccc(C(=O)N2CCC(N3CCOCC3)CC2)cc1)c1ccc(Br)o1	none (no result: Dynein transport, MDM2 E3 inh)
Cc1cccc2sc(N(CCCN(C)C)C(=O)c3ccc(S(=O)(=O)N4CCc5ccccc5C4)cc3)nc12	Beta2AR agonist 46, Mdm2 MdmX PPI 64 (no result: Dynein transport, MDM2 E3 inh) | Mdm2-MdmX conf inactive
CCOc1ccc(NC(=O)CCCc2cc(-c3ccc(OCC)cc3)on2)cc1	none
CCCOCc1ccc(O)c2ncccc12	Mdm2 MdmX PPI 75 | Mdm2-MdmX conf 56 | Full FLuc ctr inactive
CN(C)CCC=C1c2ccccc2C=Cc2ccccc21	none (no result: Dynein transport, MDM2 E3 inh)
CN(C)CCCNS(=O)(=O)c1ccc(N2CCC(c3ccc(Cl)cc3)=N2)cc1	UPR XBP1 act 74.9, Mdm2 MdmX PPI 100.5 (no result: Beta2AR agonist) | Mdm2-MdmX conf 99.5 | Full FLuc ctr inactive
CCOC(=O)c1c(NC(=O)c2nn(CC)cc2Br)sc2c1CCCCC2	none
O=C(NC(NCC1CCCO1)C(Cl)(Cl)Cl)c1cccc2ccccc12 (stereo unspecified)	Mdm2 MdmX PPI 55 | Mdm2-MdmX conf inactive
CCOC(=O)c1c(NC(=O)CN2C(=O)NC(C)(c3ccccc3)C2=O)sc(C)c1C (stereo unspecified)	Mdm2 MdmX PPI 71 | Mdm2-MdmX conf 58 | Full FLuc ctr 45
CCn1nc(C)c(CNC(=O)c2ccc(OC3CCN(Cc4ccccn4)CC3)cc2)c1C	none (no result: Dynein transport, MDM2 E3 inh)
Cc1cc(C)c(C)c(OCC(O)CN2CCN(c3ccccn3)CC2)c1 (stereo unspecified)	none (no result: Dynein transport, MDM2 E3 inh)
Cc1ccc(C(C)C)cc1OCCn1cncn1	none (no result: Dynein transport, MDM2 E3 inh)
CCOC(=O)N1CCC(NC(=O)c2cc3cc4cc(OC)ccc4nc3o2)CC1	none
O=C(Nc1ccccc1)Nc1cc(Cl)cc(Cl)c1	Mdm2 MdmX PPI 91 | Mdm2-MdmX conf 80 | Full FLuc ctr inactive
O=C(Nc1ccc2c(c1)C(=O)c1ccccc1-2)c1ccccc1	none (no result: Dynein transport, UPR XBP1 act, UPR CHOP act, MDM2 E3 inh, Mdm2 MdmX PPI)
Cc1nn(-c2ccccc2)c(Cl)c1CN(C(=O)CCl)c1cccc2ccccc12	Mdm2 MdmX PPI 99 | Mdm2-MdmX conf 99 | Full FLuc ctr 53
COc1ccc(CNc2nc(-c3ccccc3)nn2C(=O)c2cccs2)cc1	none
S=c1[nH]nc(-c2cc(-c3ccccc3)n[nH]2)n1/N=C/c1ccccc1	none (no result: MDM2 E3 inh)
CCCn1c(SCC(=O)N2CCc3ccccc3C2)nc(O)cc1=O	none (no result: Dynein transport, MDM2 E3 inh)
CCCCCCN1C=CC(=C2C(=O)c3ccccc3C2=O)C=C1	none
COc1ccc(CN(C)C(=O)c2ccc(NS(=O)(=O)c3ccc(F)cc3)cc2)c(OC)c1OC	none (no result: Dynein transport, MDM2 E3 inh)
